Source: PubChem (Broad Institute)
Statin myotox sup = suppressors of simvastatin-induced myotoxicity in C2C12 myotubes | 330,000 compounds, 0.78% hits | ATP luminescence, 48 h; scaled: DMSO 0, geranylgeraniol control 100 | rescue of ATP level, % at 7.49 µM | AID 602340;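 active = mean ATP rescue above about 67%, or every replicate alone reaching that limit, limit read from the data, passing the limit was not always enough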;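 note: myotubes were challenged with 10 µM simvastatin during compound exposure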
Cneo AK release = Cryptococcus neoformans lysis via adenylate kinase release; 360,000 compounds, 0.2% hits; C. neoformans lysis, adenylate kinase release luminescence, 4 h; normalised: neutral wells 0, clomiphene wells 100; AID 651654; lysis activity, % at 15 µM;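 active = mean lysis activity across replicates of at least 80%, whatever share of replicates individually reach that level; inactive = mean lysis activity below 80%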
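Assay system: Cryptococcus neoformans yeast cells / Dosing: single-point compound dose / Timing: 4 h at 37 °C static, read 1 h later / Measured by: luminescence of released adenylate kinase using an AK detection reagent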
Mot1-301 SUMO = SUMOylation pathway inhibition by Mot1-301 growth rescue; growth rescue, % at 18.8 µM; 320,000 compounds, 1% hits; S. cerevisiae Mot1-301 growth rescue, ATP luminescence, 38.5C; percent above DMSO median, 100 means doubled;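 active = every valid replicate shows activation above 250% relative to neutral control wells; inactive = the rest, any valid replicate at or below 250%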;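 note: OY570 slx delta 5 strain wells were the positive control but not used for scaling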
* marks the source's active call; other numbers are inactive results; . = no result shown. The list is not random: actives were taken first. Their share in the collection is about 1.5%.

SMILES | Statin myotox sup | Cneo AK release | Mot1-301 SUMO
CO[C@@H]1CN(C)C(=O)c2ccc(NC(=O)c3ccc4c(c3)OCO4)cc2OC[C@H](C)N(CC2CC2)C[C@@H]1C | -3 | 0 | .
C[C@@H]1CN([C@H](C)CO)C(=O)c2cccc(NS(=O)(=O)c3ccc(F)cc3)c2O[C@@H]1CN(C)CC1CCCCC1 | -2 | 1 | .
Cc1noc(C)c1NC(=O)Nc1ccc2c(c1)CC(=O)N([C@@H](C)CO)C[C@H](C)[C@H](CN(C)CC1CCCCC1)O2 | -31 | 3 | .
Cc1noc(N)c1C(=O)Nc1ccc(F)c(Cl)c1 | 130* | -1 | -20
COCCNC(=O)CCSc1nc(-c2ccc(OC)cc2)cc(C(F)(F)F)n1 | 87* | 2 | 43
Cc1cccc2cc(COC(=O)c3cccnc3)c(=O)[nH]c12 | 102* | 1 | -9
O=C1C2CC=CCC2C(=O)N1c1ncn[nH]1 (centres undefined) | -6 | -6 | -6
CN(C)S(=O)(=O)c1cccc(C(=O)Nc2ccccc2)c1 | . | . | -27
CC(C)C#Cc1ccc2c(c1)O[C@@H](CN(C)C(=O)c1ccncc1)[C@@H](C)CN([C@@H](C)CO)S2(=O)=O | 5 | 0 | .
COn1c(-n2nc(C)cc2C)nc2ccccc2c1=O | 8 | 91* | -9
Cc1ccc(C(=O)OCC(=O)Nc2ccc3c(c2)OCO3)cc1S(=O)(=O)N1CCOCC1 | 108* | -1 | -1
CCN(CC)C(=O)c1[nH]cnc1C(=O)NCC(=O)OC(C)(C)C | 93* | 2 | 9
COCCNC(=O)C[C@@H]1C[C@@H]2c3cc(NC(=O)NC4CCCCC4)ccc3O[C@@H]2[C@H](CO)O1 | 0 | 55 | .
O=C(Nc1ccc2c(c1)[C@@H]1C[C@H](CC(=O)N3CCc4ccccc4C3)O[C@H](CO)[C@@H]1O2)c1cccnc1 | 1 | 0 | .
COc1ccc(S(=O)(=O)N2CCN(Cc3ccc4c(c3)OCO4)CC2)cc1 | 19 | 2 | 28
Cc1ccc(S(=O)(=O)N(C)C[C@@H]2Oc3c(NC(=O)Nc4cccc5ccccc45)cccc3C(=O)N([C@@H](C)CO)C[C@H]2C)cc1 | -67 | 65 | .
Cc1nc2ccccc2c(=O)n1NC(=O)C1CCCCC1 | 9 | 1 | -1
Cc1cc(C)n(CC(O)COc2cccc(OCC(O)Cn3nc(C)cc3C)c2)n1 (centres undefined) | 91* | 5 | 23
CO[C@@H]1CC[C@@H]2CCOc3c(C#N)cccc3C(=O)N(C)[C@H](C)C(=O)N(C)C[C@@H]1O2 | 0 | -7 | .
c1ccc(-c2csc3nnc(SCc4ccc5c(c4)OCCO5)n23)cc1 | 157* | 1 | -5
NCC[C@H]1CC[C@@H](NC(=O)Cc2ccncc2)[C@@H](CO)O1 | 5 | -2 | .
C[C@@H]1CN([C@H](C)CO)C(=O)c2cc(C3=CCCC3)cnc2O[C@@H]1CN(C)Cc1ccccn1 | 28 | -1 | .
CNC(=O)c1sc(SC)cc1-c1ccc(Cl)cc1 | 9 | -6 | 4
COc1ccccc1N(CC(=O)Nc1ccc2c(c1)OCCO2)S(C)(=O)=O | 122* | -2 | -2
CCCNC(=O)Nc1ccc2c(c1)C(=O)N(C)C[C@H](OC)[C@@H](C)CN(Cc1ccc(-c3ccccn3)cc1)[C@@H](C)CO2 | -16 | . | .
SMILES | Statin myotox sup | Cneo AK release | Mot1-301 SUMO
Cc1cc(C)cc(OCC(=O)NNC(=O)c2cc3ccccc3o2)c1 | 3 | -1 | 1
O=C(Nc1ccc(Cl)c(Cl)c1)O/N=C/c1ccncc1 | . | 15 | 517*
Cc1ccc(S(=O)(=O)Nc2ccc3c(c2)CC(=O)N([C@@H](C)CO)C[C@@H](C)[C@H](CN(C)S(=O)(=O)c2ccc(C)cc2)O3)cc1 | 95* | -1 | .
CCCn1c(SCC(=O)c2ccc(OC)c(OC)c2)nc2c1c(=O)n(C)c(=O)n2C | 130* | . | 21
COc1ccccc1C(=O)Nc1ccc2c(c1)C(=O)N(C)C[C@@H](OC)[C@H](C)CN(C)[C@@H](C)CO2 | 13 | 112* | .
Cc1cccn2c(=O)c(C=O)c(N3CC(C)OC(C)C3)nc12 (centres undefined) | . | . | 108
Cc1noc(C)c1S(=O)(=O)N(C)C[C@@H]1OCCCC[C@@H](C)Oc2ccc(NS(=O)(=O)c3ccc(F)cc3)cc2C(=O)N([C@@H](C)CO)C[C@H]1C | . | 37 | .
C[C@@H]1CN([C@H](C)CO)C(=O)Cc2cc(NC(=O)NC3CCCCC3)ccc2O[C@@H]1CN(C)Cc1ccccc1 | -23 | 92* | .
C[C@H]1CN([C@@H](C)CO)C(=O)c2cc(NC(=O)CCC(F)(F)F)ccc2O[C@H]1CN(C)Cc1ccc(Oc2ccccc2)cc1 | . | 7 | .
CCCC#Cc1ccc2c(c1)O[C@@H](CN(C)C(=O)C1CCC1)[C@@H](C)CN([C@@H](C)CO)S2(=O)=O | 18 | -1 | .
C[C@H]1CN([C@@H](C)CO)C(=O)Cc2cc(N(C)C)ccc2O[C@H]1CN(C)Cc1ccc(C(F)(F)F)cc1 | -88 | -10 | .
CCC(=O)Nc1ccc2c(c1)OC[C@@H](C)N(C(=O)CC)C[C@H](C)[C@@H](OC)CN(C)C2=O | 8 | . | .
C[C@H](CO)N1C[C@H](C)[C@H](CN(C)Cc2ccc3c(c2)OCO3)OCCCC[C@H](C)Oc2ccc(NC(=O)Nc3cccc4ccccc34)cc2C1=O | -376 | 4 | .
COc1ccc(CNC(=O)C2CCN(C(=O)c3ccc(-c4ccccc4)cc3)CC2)cc1 | 3 | 1 | -14
C[C@@H]1CCCCO[C@H](CN(C)S(=O)(=O)c2ccccc2)[C@H](C)CN([C@H](C)CO)C(=O)c2cc(NC(=O)Nc3ccccc3)ccc2O1 | . | 41 | .
O=C(c1ccccc1CCc1ccccc1)N1CCOCC1 | 114* | -1 | 5
CN(C)C(=O)C[C@H]1CC[C@H]2[C@@H](COc3ccc(NC(=O)c4cnccn4)cc3C(=O)N2C)O1 | 1 | -2 | .
O=C(C[C@@H]1CC[C@@H]2[C@H](COC[C@H](O)CN2Cc2ccccc2F)O1)N[C@@H]1CCN(Cc2ccccc2)C1 | 5 | 0 | .
COc1cccc(S(=O)(=O)Nc2ccc3c(c2)[C@H]2C[C@H](CC(=O)NCc4cccc(F)c4)O[C@@H](CO)[C@H]2O3)c1 | 0 | 94* | .
O=C(CN1CCN(CCOCCO)CC1)N1c2ccccc2Sc2ccc(Cl)cc21 | 108* | 1 | -14
C[C@H](CO)N1C[C@H](C)[C@@H](CN(C)C(=O)Nc2cccc3ccccc23)Oc2ccc(NC(=O)Nc3ccccc3)cc2C1=O | 7 | 0 | .
CC(=O)N(CC(C)C)C[C@H]1[C@@H](c2ccc(C3=CCCC3)cc2)[C@@H](CO)N1C(C)=O | 6 | 5 | .
CCOC(=O)C1=C(C)N[C@@]2(O)c3ccccc3C(=O)[C@@]12O | 130* | 1 | -15
